The source of these data is ChEMBL document CHEMBL4393678, “Novel Tetrahydroquinazolinamines as Selective Histamine 3 Receptor Antagonists for the Treatment of Obesity” (J Med Chem, 2019).

SMILES strings stand for the structures. The source made the active and inactive calls. The calls are words filed in the database; no cut-off is given here.

Data set [1] concerns Mus musculus. Briefly: Anti-obesity activity in high fat diet-induced obese C57BL/6J mouse model assessed as reduction in body fat mass at 10 mg/kg, po measured after 6 weeks relative to control by NMR-based magnetic resonance imaging analysis. The data set is classed as functional. The gist of the method:
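Male C57BL/6J mice on high-fat diet dosed orally for six weeks against a vehicle-treated high-fat diet group and a chow group. Body composition (fat mass, lean mass, % body fat) measured by EchoMRI live scanning. n=5-6. One-way ANOVA with Newman-Keuls test.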

In data set [2] the target is T1, D(4) dopamine receptor (Homo sapiens) (UniProt P21917).
T1 sequence (whole entry): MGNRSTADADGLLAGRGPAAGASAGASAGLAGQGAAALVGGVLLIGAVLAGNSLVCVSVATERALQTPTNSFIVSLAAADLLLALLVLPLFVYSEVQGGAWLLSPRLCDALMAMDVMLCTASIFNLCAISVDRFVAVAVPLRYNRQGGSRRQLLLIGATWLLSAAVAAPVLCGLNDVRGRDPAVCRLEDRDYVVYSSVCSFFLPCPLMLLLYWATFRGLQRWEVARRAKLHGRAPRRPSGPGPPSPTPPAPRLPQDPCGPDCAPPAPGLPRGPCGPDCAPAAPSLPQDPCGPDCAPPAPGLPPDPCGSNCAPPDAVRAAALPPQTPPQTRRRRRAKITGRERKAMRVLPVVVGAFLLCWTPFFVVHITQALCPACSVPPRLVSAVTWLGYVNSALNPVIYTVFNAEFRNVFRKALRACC
The experiment in a line: Agonist activity at D4 receptor (unknown origin).

Data set [3] deals with Free fatty acid receptor 1 (Homo sapiens) (UniProt O14842). Briefly: Antagonist activity at GPR40 (unknown origin) expressed in HEK293 cells harboring luc2P/NFAT-RE plasmid at 10 uM after 6 to 8 hrs by luciferase reporter gene assay. The data set is classed as cell-based. In a few lines:
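NFAT-RE luciferase assay in HEK293T cells transiently co-transfected with luc2P/NFAT-RE plasmid and receptor plasmid. Cells plated in DMEM and incubated overnight at 37 °C, 5% CO₂. Compounds and reference ligands applied for 6-8 h. Luciferase read after adding Bright-Glo substrate (1 mg/ml final).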
On the technique in general: Reporter assays use an easily measured gene product as a stand-in for the process of interest.

The test system of data set [4] is Mus musculus. The experiment in a line: Anorexic effect in 12 hrs fasted db/db-induced obese C57BL/6J mouse model assessed as reduction in cumulative food intake at 10 mg/kg, po pretreated for 30 mins followed by food addition measured after 4 hrs. Format: functional, organism-based. In a few lines: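 Mice starved 12 h (8:00 am to 8:00 pm) with water available, then housed singly. Compound given orally in 5% gum acacia in normal saline; vehicle group received the same. Cumulative food intake measured over 4 h of the night phase (9:00 pm to 1:00 am), starting 30 min after dosing. Antagonism arms: imitet 5 mg/kg i.p. 30 min before compound, or α-methyl-DL-histidine 20 mg/kg i.p. 2 h before.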

Data set [5] has as its target Histamine H4 receptor (Homo sapiens) (UniProt Q9H3N8). The experiment in a line: Antagonist activity at recombinant human Gi-coupled H4 receptor expressed in HEK293T cells assessed as reduction in histamine-induced inhibition of forskolin-stimulated cAMP accumulation at 10 uM preincubated for 10 to 15 followed by histamine addition for 10 mins and subsequent forskolin-stimulation by Glo-sensor assay. The data set is classed as functional, cell-based. A general note: Cyclic AMP is a second messenger, typically raised through Gs and lowered through Gi signalling.

For another data set, the target named is Histamine H2 receptor (Homo sapiens, UniProt P25021). The experiment in a line: Agonist activity at recombinant human Gs-coupled H2 receptor expressed in HEK293T cells assessed as inhibition of forskolin-stimulated cAMP accumulation preincubated for 10 to 15 followed by forskolin-stimulation by Glo-sensor assay. The data set is classed as functional, cell-based.

A short description of data set [6]: Cmax in C57BL/6J mouse serum assessed as 4-(2-Amino-8-methyl-5,6,7,8-tetrahydroquinazolin-4-yl)phenol level at 20 mg/kg, po by LC-MS/MS analysis. The data set is classed as ADME, organism-based. The arrangement: dose 20 mg/kg, route oral. Conditions: in vivo. The gist of the method:
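Male C57BL/6J mice (6-8 weeks, 20 ± 5 g) fasted overnight (12-16 h) got a single 20 mg/kg oral dose as 2.5 mg/mL suspension in 1% w/v gum acacia; n=5 per time point. Serum and brain (PBS homogenate 1:6 w/v) sampled up to 24 h. Parent and demethylated metabolite quantified by LC-MS/MS after liquid-liquid extraction (C18, MRM, phenacetin internal standard; linear 0.25-200 ng/mL). Two-compartment open model fit.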

Data set [7] addresses Voltage-gated inwardly rectifying potassium channel KCNH2 (Homo sapiens, UniProt Q12809). The experiment in a line: Inhibition of tracer Red binding to human ERG expressed in membranes up to 10 uM after 3 hrs by fluorescence polarization assay. For orientation: Polarisation of emitted light reports the rotation of a fluorescent probe.

Chain of Histamine H2 receptor (P25021 whole entry): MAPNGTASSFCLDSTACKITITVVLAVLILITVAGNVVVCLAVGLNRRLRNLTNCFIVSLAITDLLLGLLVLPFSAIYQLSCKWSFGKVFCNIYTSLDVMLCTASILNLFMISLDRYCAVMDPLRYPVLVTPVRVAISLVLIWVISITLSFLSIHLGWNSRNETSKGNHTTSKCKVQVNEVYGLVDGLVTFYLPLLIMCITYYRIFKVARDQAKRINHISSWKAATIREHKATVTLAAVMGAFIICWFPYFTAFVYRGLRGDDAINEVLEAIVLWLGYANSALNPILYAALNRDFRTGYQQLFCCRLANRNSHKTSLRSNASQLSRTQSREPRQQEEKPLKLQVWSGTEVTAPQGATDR
Chain of Histamine H4 receptor (Homo sapiens) (Q9H3N8 whole entry): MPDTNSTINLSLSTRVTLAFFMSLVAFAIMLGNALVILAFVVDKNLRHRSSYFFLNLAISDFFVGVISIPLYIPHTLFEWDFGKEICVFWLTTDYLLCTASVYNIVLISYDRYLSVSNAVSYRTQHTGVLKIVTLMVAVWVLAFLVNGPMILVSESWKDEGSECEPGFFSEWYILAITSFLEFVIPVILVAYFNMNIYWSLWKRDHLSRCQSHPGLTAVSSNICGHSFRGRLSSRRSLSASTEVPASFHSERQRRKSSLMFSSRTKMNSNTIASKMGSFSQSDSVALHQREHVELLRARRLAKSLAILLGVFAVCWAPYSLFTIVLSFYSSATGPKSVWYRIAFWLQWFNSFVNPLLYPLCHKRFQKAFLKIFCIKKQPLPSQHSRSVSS
Chain of Free fatty acid receptor 1 (Homo sapiens) (O14842 whole entry): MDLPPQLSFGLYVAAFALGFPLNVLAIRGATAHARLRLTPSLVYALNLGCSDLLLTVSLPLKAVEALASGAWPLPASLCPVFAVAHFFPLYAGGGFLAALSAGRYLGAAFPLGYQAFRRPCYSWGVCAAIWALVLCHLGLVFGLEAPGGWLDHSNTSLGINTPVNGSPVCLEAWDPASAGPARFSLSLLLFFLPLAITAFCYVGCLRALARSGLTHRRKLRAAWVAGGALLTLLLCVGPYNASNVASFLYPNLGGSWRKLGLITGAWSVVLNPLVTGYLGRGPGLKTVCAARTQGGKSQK
Chain of Voltage-gated inwardly rectifying potassium channel KCNH2 (Q12809 whole entry): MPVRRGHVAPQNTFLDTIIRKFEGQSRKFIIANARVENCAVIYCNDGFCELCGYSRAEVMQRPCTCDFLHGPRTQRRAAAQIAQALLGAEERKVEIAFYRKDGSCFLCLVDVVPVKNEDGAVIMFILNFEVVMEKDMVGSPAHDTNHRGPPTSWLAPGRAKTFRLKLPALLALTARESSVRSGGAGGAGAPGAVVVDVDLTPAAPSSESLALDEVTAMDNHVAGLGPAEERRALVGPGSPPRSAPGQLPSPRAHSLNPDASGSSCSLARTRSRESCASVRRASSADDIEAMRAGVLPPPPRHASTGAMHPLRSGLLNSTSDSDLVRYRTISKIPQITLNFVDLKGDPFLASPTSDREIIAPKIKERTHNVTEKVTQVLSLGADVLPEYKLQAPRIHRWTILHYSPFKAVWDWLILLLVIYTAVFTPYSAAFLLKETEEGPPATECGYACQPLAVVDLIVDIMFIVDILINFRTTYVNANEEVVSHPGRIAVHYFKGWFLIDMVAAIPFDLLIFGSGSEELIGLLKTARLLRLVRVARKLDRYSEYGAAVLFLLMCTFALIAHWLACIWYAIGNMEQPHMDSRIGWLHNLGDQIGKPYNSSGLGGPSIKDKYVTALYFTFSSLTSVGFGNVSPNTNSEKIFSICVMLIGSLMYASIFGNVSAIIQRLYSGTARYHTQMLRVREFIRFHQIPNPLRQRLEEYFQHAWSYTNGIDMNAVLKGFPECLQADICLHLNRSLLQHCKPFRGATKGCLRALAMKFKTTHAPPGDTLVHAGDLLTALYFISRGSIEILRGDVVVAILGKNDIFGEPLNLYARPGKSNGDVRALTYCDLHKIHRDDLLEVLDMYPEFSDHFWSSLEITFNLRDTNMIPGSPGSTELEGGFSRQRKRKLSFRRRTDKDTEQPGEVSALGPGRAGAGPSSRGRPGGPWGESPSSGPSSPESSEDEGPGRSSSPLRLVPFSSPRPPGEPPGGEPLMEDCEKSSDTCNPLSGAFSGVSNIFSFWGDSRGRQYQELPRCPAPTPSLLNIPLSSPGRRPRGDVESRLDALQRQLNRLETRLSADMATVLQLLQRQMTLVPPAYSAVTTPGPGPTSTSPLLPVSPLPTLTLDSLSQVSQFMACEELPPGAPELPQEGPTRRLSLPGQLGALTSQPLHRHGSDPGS

As usually defined, the Cmax is the peak of the concentration-time curve. Regarding `COc1ccc(-c2nc(N)nc3c2CCCC3C)cc1` (racemic), in the data set on Mus musculus [1], the outcome was Active. For the same molecule, the result (in data set [2]; in the data set with Mus musculus [4]) was inactive. The inhibition result in data set [3] and in data set [5] was “inactive” each time. The EC50 entry on Histamine H2 receptor is given as “Not Active”. At Histamine H2 receptor, the INH is above 10 µM. Further, the Cmax in data set [6] came out at 3333.3 ng/mL. Besides, the “inhibition (INH)” value in data set [7] is reported as “Not Active”.
